From ChEMBL document CHEMBL2412970, “Synthesis and anticancer activity of 2,4-disubstituted furo[3,2-b]indole derivatives” (Eur J Med Chem, 2013)
Active and inactive are the calls of the source. The calls are words filed in the database; no cut-off is given here.

Legend:
A498 [1] = experiment: Cell cycle arrest in human A498 cells assessed as accumulation at S phase at 0.5 uM after 24 hrs by propidium iodide staining-based flow cytometry (reference value: 15.92 +/- 0.03%); type: functional
A498 [2] = experiment: Antitumor activity against human A498 cells xenografted in BALB/cAnN.Cg-Foxn1nu/CrlNarl nude mouse assessed as suppression of tumor growth at 30 to 60 mg/kg/day, ip qd; type: functional, organism-based; settings: TDE = time-dependent effect
Procedure, shortened: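 Male nude mice (18–20 g, 4–6 weeks) were inoculated subcutaneously with A498 cells, 2 × 10⁶ per mouse in 0.1 mL PBS. Once tumors reached 100 mm³, mice were randomized and given ip doses of 30 or 60 mg/kg, 5 times per week for 4 weeks. Body weight and tumor size were recorded every 7 days over 28 days. Volume = 1/2 ([…]).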

786-0 = experiment: Cytotoxicity against human 786-0 cells after 48 hrs by sulforhodamine B assay; type: functional; settings: 786-0, 48 h
NCI-H460 = experiment: Cytotoxicity against human NCI-H460 cells after 48 hrs by sulforhodamine B assay; type: functional; settings: NCI-H460, 48 h
SK-MEL-2 = experiment: Cytotoxicity against human SK-MEL-2 cells after 48 hrs by sulforhodamine B assay; type: functional; settings: SK-MEL-2, 48 h
MDA-MB-468 = experiment: Cytotoxicity against human MDA-MB-468 cells after 48 hrs by sulforhodamine B assay; type: functional; settings: MDA-MB-468, 48 h
CAKI-1 = experiment: Cytotoxicity against human Caki1 cells after 48 hrs by sulforhodamine B assay; type: functional; settings: CAKI-1, 48 h
A498 [3] = experiment: Induction of apoptosis in human A498 cells assessed as caspase-3 activation at 0.5 uM after 24 hrs by Western blotting analysis; type: functional, cell-based
Procedure, shortened: (§1)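 A498 cells exposed for 6, 12, 24, 36 or 48 h, then washed in PBS and lysed. Lysates were held on ice for 30 min and spun at 12 000g for 20 min. Supernatant protein was measured by Bradford assay, run on 10% SDS-PAGE and transferred to nitrocellulose. Blots were probed for AIF, Endo G, Apaf-1, cytochrome c, caspase 9 and caspase 3, with β-actin as loading control; n = 3 independent experiments.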

T47D = experiment: Cytotoxicity against human T47D cells after 48 hrs by sulforhodamine B assay; type: functional
UACC-62 = experiment: Cytotoxicity against human UACC62 cells after 48 hrs by sulforhodamine B assay; type: functional; settings: UACC-62, 48 h
A498 [4] = experiment: Cell cycle arrest in human A498 cells assessed as accumulation at sub-G1 phase at 0.5 uM after 48 hrs by propidium iodide staining-based flow cytometry (reference value: 0.10 +/- 0.07%); type: functional
MCF7 = experiment: Cytotoxicity against human MCF7 cells after 48 hrs by sulforhodamine B assay; type: functional; settings: MCF7, 48 h
SK-MEL-5 = experiment: Cytotoxicity against human SK-MEL-5 cells after 48 hrs by sulforhodamine B assay; type: functional; settings: SK-MEL-5, 48 h
HT-29 = experiment: Cytotoxicity against human HT-29 cells after 48 hrs by sulforhodamine B assay; type: functional; settings: HT-29, 48 h
A498 [5] = experiment: Cell cycle arrest in human A498 cells assessed as accumulation at G2/M phase at 0.5 uM after 36 hrs by propidium iodide staining-based flow cytometry (reference value: 5.39 +/- 0.01%); type: functional
[6] = Cytotoxicity against human EKVX cells after 48 hrs by sulforhodamine B assay; type: functional
A498 [7] = experiment: Induction of apoptosis in human A498 cells assessed as late apoptotic cells at 0.5 uM after 24 hrs by AnnexinV/FITC-propidium iodide staining-based flow cytometry (reference value: 9.6%); type: functional
Procedure, shortened: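 Flow cytometry with annexin V-FITC/PI double labeling of A498 cells treated for 12, 24, 36 or 48 h; untreated cells served as the 0 h control. Stained in binding buffer for 15 min at room temperature in the dark, with more binding buffer added just before analysis. Annexin V+/PI− (Q4) counted as early apoptotic and annexin V+/PI+ (Q2) as late apoptotic.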

OVCAR-3 = experiment: Cytotoxicity against human OVCAR3 cells after 48 hrs by sulforhodamine B assay; type: functional; settings: OVCAR-3, 48 h
IGROV-1 = experiment: Cytotoxicity against human IGROV1 cells after 48 hrs by sulforhodamine B assay; type: functional; settings: IGROV-1, 48 h
NCI/ADR-RES = experiment: Cytotoxicity against human NCI/ADR-RES cells after 48 hrs by sulforhodamine B assay; type: functional
ACHN = experiment: Cytotoxicity against human ACHN cells after 48 hrs by sulforhodamine B assay; type: functional
A498 [8] = experiment: Induction of cell cycle arrest at G2/M phase in human A498 cells assessed as increase in cyclin B1 expression at 0.5 uM after 6 hrs by Western blotting analysis; type: functional, cell-based
Procedure, shortened: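 A498 cells exposed to 0.5 µM for 6, 12, 24, 36 or 48 h, then lysed on ice 30 min and spun 12 000g 20 min. Protein measured by Bradford; 20 µg per lane run on 10% SDS-PAGE, transferred to nitrocellulose, probed for cyclin B1 and CDK1, β-actin as loading control; n = 3 independent experiments.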

A498 [9] = experiment: Induction of apoptosis in human A498 cells assessed as early apoptotic cells at 0.5 uM after 24 hrs by AnnexinV/FITC-propidium iodide staining-based flow cytometry (reference value: 3.9%); type: functional
A498 [10] = experiment: Cell cycle arrest in human A498 cells assessed as accumulation at G2/M phase at 0.5 uM after 24 hrs by propidium iodide staining-based flow cytometry (reference value: 5.39 +/- 0.01%); type: functional
SK-MEL-28 = experiment: Cytotoxicity against human SK-MEL-28 cells after 48 hrs by sulforhodamine B assay; type: functional; settings: SK-MEL-28, 48 h
A498 [11] = experiment: Induction of apoptosis in human A498 cells assessed as increase in Apaf-1 level at 0.5 uM after 6 to 48 hrs by Western blotting analysis; type: functional, cell-based; procedure, shortened: as §1
A498 [12] = experiment: Induction of apoptosis in human A498 cells assessed as early apoptotic cells at 0.5 uM after 12 hrs by AnnexinV/FITC-propidium iodide staining-based flow cytometry (reference value: 3.9%); type: functional
[13] = read-out: pLC50 (the source's name) (converted)

OCc1ccc(Cn2c3ccccc3c3oc(CO)cc32)o1
Activity (A498 [1]): 15.98% | Activity (A498 [2]): tde | GI50 (786-0): 50.1 µM | CC50 (786-0; [13]): > 100 µM | TGI (786-0; read-out: pTGI): > 100 µM | GI50 (NCI-H460): > 100 µM | CC50 (NCI-H460; [13]): > 100 µM | TGI (NCI-H460; read-out: pTGI): > 100 µM | GI50 (SK-MEL-2): > 100 µM | CC50 (SK-MEL-2; [13]): > 100 µM | TGI (SK-MEL-2; read-out: pTGI): > 100 µM | GI50 (MDA-MB-468): 0.17 µM | TGI (MDA-MB-468; read-out: pTGI (converted)): 0.562 µM | GI50 (CAKI-1): 51.3 µM | CC50 (CAKI-1; [13]): > 100 µM | TGI (CAKI-1; read-out: pTGI): > 100 µM | Activity (A498 [3]): Active | GI50 (T47D): 1.62 µM | CC50 (T47D; [13]): > 100 µM | TGI (T47D; read-out: pTGI): > 100 µM | GI50 (UACC-62): 3.24 µM | CC50 (UACC-62; [13]): > 100 µM | TGI (UACC-62; read-out: pTGI): > 100 µM | Activity (A498 [4]): 12.76% | GI50 (MCF7): 9.33 µM | CC50 (MCF7; [13]): > 100 µM | TGI (MCF7; read-out: pTGI): > 100 µM | GI50 (SK-MEL-5): > 100 µM | CC50 (SK-MEL-5; [13]): > 100 µM | TGI (SK-MEL-5; read-out: pTGI): > 100 µM | GI50 (HT-29): 41.7 µM | CC50 (HT-29; [13]): > 100 µM | TGI (HT-29; read-out: pTGI): > 100 µM | Activity (A498 [5]): 15.98% | GI50 [6]: 24 µM | CC50 [6, 13]: > 100 µM | TGI ([6]; read-out: pTGI): > 100 µM | Activity (A498 [7]): 15.6% | GI50 (OVCAR-3): 8.91 µM | CC50 (OVCAR-3; [13]): > 100 µM | TGI (OVCAR-3; read-out: pTGI): > 100 µM | GI50 (IGROV-1): 4.68 µM | CC50 (IGROV-1; [13]): > 100 µM | TGI (IGROV-1; read-out: pTGI): > 100 µM | GI50 (NCI/ADR-RES): > 100 µM | CC50 (NCI/ADR-RES; [13]): > 100 µM | TGI (NCI/ADR-RES; read-out: pTGI): > 100 µM | GI50 (ACHN): 79.4 µM | CC50 (ACHN; [13]): > 100 µM | TGI (ACHN; read-out: pTGI): > 100 µM | Activity (A498 [8]): Active | Activity (A498 [9]): 12.7% | Activity (A498 [10]): 11.37% | GI50 (SK-MEL-28): > 100 µM | CC50 (SK-MEL-28; [13]): > 100 µM | TGI (SK-MEL-28; read-out: pTGI): > 100 µM | Activity (A498 [11]): Active | Activity (A498 [12]): 5%
